# Test results published in ChEMBL document CHEMBL1128287, “Ketanserin analogues: the effect of structural modification on 5-HT2 serotonin receptor binding” (J Med Chem, 1995).
# Key:
# [1] = target: T1, 5-hydroxytryptamine receptor 2C (Rattus norvegicus, UniProt P08909); test: Binding affinity against 5-hydroxytryptamine 2C receptor
# T1 sequence (P08909 whole entry): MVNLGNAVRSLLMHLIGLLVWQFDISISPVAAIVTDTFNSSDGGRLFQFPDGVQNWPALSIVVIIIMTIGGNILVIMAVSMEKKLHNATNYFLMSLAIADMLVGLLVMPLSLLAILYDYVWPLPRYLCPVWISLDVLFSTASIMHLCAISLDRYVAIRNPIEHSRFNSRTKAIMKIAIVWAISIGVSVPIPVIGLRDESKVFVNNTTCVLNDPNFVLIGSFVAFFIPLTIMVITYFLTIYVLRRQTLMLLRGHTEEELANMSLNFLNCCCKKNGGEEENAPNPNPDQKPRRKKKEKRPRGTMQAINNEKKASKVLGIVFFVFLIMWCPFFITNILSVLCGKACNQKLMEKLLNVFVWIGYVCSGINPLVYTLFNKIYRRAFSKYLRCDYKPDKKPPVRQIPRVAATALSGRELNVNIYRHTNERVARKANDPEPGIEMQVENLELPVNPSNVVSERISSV
# Outline: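 Washed brain membranes in Tris-HCl/MgCl2 pH 7.4 with ascorbate and pargyline. Triplicate tubes held 10 mg wet tissue, 1 nM [³H]-mesulergine, and 100 nM spiperone in every tube to block 5-HT2A sites. Nonspecific binding was defined with 1.0 μM mianserin. Incubated 15 min at 37 °C, then filtered and counted. Ki came from IC50 corrected for radioligand concentration and KD.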
# [2] = target: Serotonin receptor 2a and 2c (5HT2A and 5HT2C) (Rattus norvegicus) (UniProt P08909+P14842); test: Selectivity as the ratio of Ki value towards 5-hydroxytryptamine 2C receptor to that of 5-hydroxytryptamine 2A receptor; format: protein assay
# Serotonin receptor 2a and 2c (5HT2A and 5HT2C) (Rattus norvegicus), sequence (P14842 whole entry, looked up, one chain of several): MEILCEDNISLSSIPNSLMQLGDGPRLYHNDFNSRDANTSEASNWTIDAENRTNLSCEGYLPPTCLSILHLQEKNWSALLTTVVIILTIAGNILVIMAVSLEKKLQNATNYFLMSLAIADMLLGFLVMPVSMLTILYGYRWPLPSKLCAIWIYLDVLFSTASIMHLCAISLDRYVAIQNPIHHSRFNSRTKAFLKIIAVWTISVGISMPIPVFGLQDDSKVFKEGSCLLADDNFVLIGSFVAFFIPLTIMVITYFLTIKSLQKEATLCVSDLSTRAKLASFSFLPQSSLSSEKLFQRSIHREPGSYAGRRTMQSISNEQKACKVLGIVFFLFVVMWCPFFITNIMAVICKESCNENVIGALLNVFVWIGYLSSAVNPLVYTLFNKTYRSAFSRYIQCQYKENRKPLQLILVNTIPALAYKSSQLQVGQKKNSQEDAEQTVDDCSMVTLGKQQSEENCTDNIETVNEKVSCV
# [3] = target: 5-hydroxytryptamine receptor 2A (Rattus norvegicus, UniProt P14842); test: Binding affinity against 5-hydroxytryptamine 2A receptor
# 5-hydroxytryptamine receptor 2A, sequence (P14842 whole entry): as the sequence (P14842 whole entry, looked up, one chain of several) above
# Outline: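 Brain tissue homogenized in Tris-HCl 50 mM, MgCl2 10 mM, pH 7.4, then washed, incubated 15 min at 37 °C, and resuspended with 0.1% ascorbate and 10⁻⁵ M pargyline. Triplicate tubes held 5 mg wet tissue and 0.4 nM [³H]-ketanserin, with 1.0 μM cinanserin defining nonspecific binding. Incubated 15 min at 37 °C, then filtered. Ki = IC50/(1 + D*/KD*).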
SMILES,Ki [1] [nM],Selectivity [2],Ki [3] [nM]
c1ccc(CCCCN2CCC(=C(c3ccccc3)c3ccccc3)CC2)cc1,220,11,20
O=C(c1ccc(F)cc1)C1CCN(CCCCc2ccccc2)CC1,,120,5.3
Fc1ccc(CC2CCN(CCCCc3ccccc3)CC2)cc1,2740,70,40
CN1CCC(C(=O)c2ccccc2)CC1,> 10000,> 16,600
CN1CCN(C(=O)c2ccccc2)CC1,> 10000,,> 10000
O=C(c1ccccc1)C1CCN(CCCCc2ccccc2)CC1,2400,240,10
OC(c1ccccc1)C1CCN(CCCCc2ccccc2)CC1 (stereo unspecified),> 10000,> 35,265
O=C(c1ccc(F)cc1)C1CCN(CCc2ccccc2)CC1,,17,8.5
c1ccc(CCN2CCC(Cc3ccccc3)CC2)cc1,1760,80,22
C(=C(\c1ccccc1)C1CCN(CCc2ccccc2)CC1)/c1ccccc1,,,19
O=C(c1ccccc1)C1CCN(CCc2ccccc2)CC1,800,83,9.6
OC(c1ccc(F)cc1)C1CCN(CCc2ccccc2)CC1 (stereo unspecified),1520,460,3
C(/Cc1ccccc1)=C(\c1ccccc1)C1CCN(CCCCc2ccccc2)CC1,1390,14,100
Fc1ccc(CC2CCN(CCc3ccccc3)CC2)cc1,2000,110,18
c1ccc(CCN2CCC(=C(c3ccccc3)c3ccccc3)CC2)cc1,29,4,6.9
c1ccc(CCCCN2CCC(Cc3ccccc3)CC2)cc1,4120,34,120
OC(c1ccc(F)cc1)C1CCN(CCCCc2ccccc2)CC1 (stereo unspecified),6600,52,126
c1ccc(CCCCN2CCN(Cc3ccccc3)CC2)cc1,> 10000,> 40,240
O=c1[nH]c2ccccc2c(=O)n1CCN1CCN(C(c2ccccc2)c2ccccc2)CC1,635,10,65
O=C(c1ccccc1)N1CCN(CCCCc2ccccc2)CC1,8520,47,180
OC(c1ccccc1)C1CCN(CCc2ccccc2)CC1 (stereo unspecified) [GLEMANSERIN],830,330,2.5
O=c1[nH]c2ccccc2c(=O)n1CCN1CCC(C(c2ccccc2)c2ccccc2)CC1,52,3,18
